Assay results pooled from the literature.
Target: Serine/threonine-protein kinase 26 (STK26, Homo sapiens, UniProt Q9P289)

F[C@@H]1CCN(c2nccc(-c3cnn4ncccc34)n2)C1  remaining signal (cell-free assay; 1 µM): 100%
Cn1c2c(Cl)c(Cl)ccc2c2cc[nH]c(=O)c21  ΔTm (thermal stability, DSF; 10 µM): 1.5 °C
COc1cc2ncnc(Nc3ccc(Oc4ccccc4)cc3C)c2cc1OC  inhibition (enzyme activity, inhibitor; 1 µM): -2%
FC(F)(F)Oc1cccc(-c2cnc3ccc(-c4ccncc4)nn23)c1  activity vs control (enzyme activity, inhibitor, radiometric; 1 µM): 96%
O=C(Nc1ccc(Oc2ccc(F)cc2)cc1)N1CCc2ncccc2[C@H]1c1ccc(F)cc1  remaining binding (cell-free assay, competition with immobilised ligand; 1 µM): 100%
O=C(Nc1cnn(-c2csc(C(=O)NC3COC3)c2)c1)Nc1ccccc1Cl  remaining activity (enzyme activity, inhibitor; 5 µM): 98.3%
N#CCCc1ccc2c(c1)-c1[nH]c3ccc([N+](=O)[O-])cc3c1CC(=O)N2  remaining signal (cell-free assay; 0.5 µM): 65.1%
CS(=O)(=O)c1cc(C2(NC(=O)c3cncc4c3cnn4-c3ccc(F)cc3)CC2)ccn1  remaining binding (cell-free assay, competition with immobilised ligand; 1 µM): 97%
Cn1c2c(c3ccccc31)C(C#N)C(C)(C)NC2=O (stereo not shown)  ΔTm (thermal stability, DSF; 10 µM): 1.9 °C
COc1cc(-c2cc(-c3ccc(N4CCNCC4)cc3)cnc2N)cc(OC)c1OC  inhibition (enzyme activity, inhibitor; 0.1 µM): 0%
CC(C)(O)[C@H]1CC[C@H](Nc2ccc3ncc(-c4cccc(C(F)(F)F)c4)n3n2)CC1  remaining activity (enzyme activity, inhibitor; 1 µM): 109%
NS(=O)(=O)c1cc(NC(=O)Cc2ccccc2)ccc1Oc1cccc(Cl)c1  remaining binding (cell-free assay, competition with immobilised ligand; 1 µM): 99%
C[C@H]1CCN(c2nccc(-c3cnn4ncccc34)n2)C1  remaining signal (cell-free assay; 1 µM): 73%
O=C(NS(=O)(=O)c1ccc(NCC2CCOCC2)c([N+](=O)[O-])c1)c1ccc(N2CCN(Cc3ccc(C(F)(F)F)cc3-c3ccc(Cl)cc3)CC2)cc1Oc1cnc2[nH]ccc2c1  remaining binding (cell-free assay, competition with immobilised ligand; 1 µM): 72%
COc1cc(-c2cc(-c3ccc(N4CCNCC4)cc3)cnc2C)cc(OC)c1OC  inhibition (enzyme activity, inhibitor; 1 µM): 12%
c1ccc(CNc2nc(N3CCOc4ccccc43)nc3c2CCCC3)cc1  inhibition (target engagement in cells, inhibitor, chemoproteomics; 20 mM): 38.2%
Oc1cccc(-c2nc(N3CCOCC3)c3oc4ncccc4c3n2)c1  remaining activity (enzyme activity, inhibitor; 10 µM): 114%
CC(C)(C)c1nc2c(s1)c1nc(N)ncc1c1ccc(NS(=O)(=O)c3c(F)cccc3F)c(F)c12  remaining activity (enzyme activity, inhibitor, radiometric; 1 µM): 98%
CC1(C)NC(=O)c2[nH]c3c(Cl)c(Cl)ccc3c2C1C#N (stereo not shown)  ΔTm (thermal stability, DSF; 10 µM): 2.4 °C
Nc1nc(NC2CCCCC2)sc1C(=O)c1ccccc1  remaining activity (enzyme activity, inhibitor; 10 µM): 76%
COc1cc(/C=C/C(=O)CC(=O)/C=C/c2ccc(O)c(OC)c2)ccc1O  activity vs control (enzyme activity, inhibitor; 1 µM): 75%
Cc1ccc(NC(=O)c2ccc(C)c(C(F)(F)F)c2)cc1C#Cc1nn(C2CCC(O)CC2)c2ncnc(N)c12 (stereo not shown)  remaining signal (cell-free assay; 10 µM): 73%
CS(=O)(=O)N1CCCC(NC(=O)[C@H](CCC2CCCCC2)NC(=O)c2ccc(CNc3ncnc4c3nnn4-c3ccccc3)cc2)C1 (stereo partly shown)  remaining binding (cell-free assay, competition with immobilised ligand; 0.1 µM): 92%
COc1cc(Nc2cnc(C#N)c(O[C@H](C)CN(C)C)n2)ncc1-c1cnn(C)c1  remaining activity (enzyme activity, inhibitor, radiometric; 1 µM): 83%
CN(C)c1nccc(-c2cnc3ncccn23)n1  remaining signal (cell-free assay; 1 µM): 68%
Nc1nc(Nc2ccccc2)sc1C(=O)c1c(F)cccc1F  remaining activity (enzyme activity, inhibitor; 10 µM): 57%
Nc1ncnc2occ(-c3ccc(NC(=O)Nc4cc(C(F)(F)F)ccc4F)cc3)c12  remaining signal (cell-free assay, inhibitor; 20 µM): 2.6%
CCC(=O)N[C@H]1CC[C@@H](C(=O)N(C)c2ccc(-c3nc4ccccc4o3)cc2)C1  remaining binding (cell-free assay, competition with immobilised ligand; 1 µM): 76%
O=C1NC(=O)c2cc(Nc3ccc(F)cc3)c(Nc3ccc(F)cc3)cc21  remaining signal (cell-free assay; 0.5 µM): 99%
CN(C)C1CCN(CC#Cc2nn(C3CCCC3)c3nc(NCc4ccccc4)ncc23)C1 (stereo not shown)  inhibition (enzyme activity, inhibitor, FRET; 1 µM): 20%
CCCS(=O)(=O)Nc1ccc(F)c(C(=O)c2c[nH]c3ncc(-c4ccc(Cl)cc4)cc23)c1F  inhibition (enzyme activity, inhibitor; 1 µM): < 10%
Cn1c2c(c3ccc(Cl)c(Cl)c31)C(C#N)C1(CCNCC1)NC2=O (racemic)  ΔTm (thermal stability, DSF; 10 µM): -0.5 °C
CC(=O)N1CCC(c2ccc(C(=O)NC(=N)N)cc2C(F)(F)F)CC1  remaining binding (cell-free assay, competition with immobilised ligand; 1 µM): 97%
CN(CCCC(F)(F)F)c1nccc(-c2cnn3ncccc23)n1  remaining signal (cell-free assay; 1 µM): 100%
Cc1ccc(C(=O)Nc2ccc(CN3CCN(C)CC3)c(C(F)(F)F)c2)cc1C#Cc1cnc2cccnn12  remaining activity (enzyme activity, inhibitor; 23.5 nM): 86%
O=C(NCCCNc1nc(Nc2cccc(NC(=O)N3CCCC3)c2)ncc1I)c1cccs1  inhibition (enzyme activity, inhibitor; 1 µM): -93%
N[C@H]1CCN(c2nccc(-c3cnn4ncccc34)n2)C1  remaining signal (cell-free assay; 1 µM): 71%
C[C@H](c1ccc(F)cc1)N(Cc1cccc(C(=O)O)c1)C(=O)c1cnc2ccccc2c1  remaining binding (cell-free assay, competition with immobilised ligand; 1 µM): 79%
CC1CCCN1c1nccc(-c2cnn3ncccc23)n1 (stereo not shown)  remaining signal (cell-free assay; 1 µM): 100%
Oc1cccc(-c2nc(N3CCOCC3)c3oc4ncccc4c3n2)c1  remaining signal (cell-free assay; 0.5 µM): 98.6%
